Data on twelve compounds can be found in ChEMBL document CHEMBL1129288, “Design and synthesis of non-peptide Ras CAAX mimetics as potent farnesyltransferase inhibitors” (J Med Chem, 1996).

As usually defined, the IC50 is the concentration needed to halve the response being measured. A low value points to greater potency in that assay.

Experiment [1] deals with T1, Protein farnesyltransferase (Homo sapiens, UniProt P49354+P49356). The experiment can be described thus: In vitro inhibition of Farnesyltransferase. It is filed as protein-complex assay. The method, boiled down: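 Partially purified FTase from human Burkitt lymphoma (Daudi) cells, incubated with [³H]FPP and recombinant H-Ras-CVLS for 30 min at 37 °C.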
Experiment [2] has as its target Geranylgeranyl transferase type I (Homo sapiens, UniProt P49354+P53609). Kind of experiment: In vitro inhibition of Geranylgeranyl transferase type I. It is filed as protein-complex assay. The method, boiled down:
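Partially purified GGTase I from human Burkitt lymphoma (Daudi) cells, incubated for 30 min at 37 °C.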

Experiment [3] has as its target T1, Protein farnesyltransferase. The experiment can be described thus: Inhibition of human Burkitt lymphoma (Daudi) cell farnesyltransferase. The settings on record: target entry is the homologue from another species.

`Cc1cccc(-c2ccc(NC[C@@H](N)CS)cc2)c1`: the half-maximal inhibitory concentration (IC50) in experiment [1] is 0.71 µM; in experiment [2], more than 100 µM.
The corresponding values for `COc1cc(NC[C@@H](N)CS)ccc1-c1cccc(C(=O)O)c1` are 0.04 µM and 43.6 µM.
With `N[C@@H](CS)CNc1ccc(-c2ccccc2C(=O)O)cc1`, the figures for the IC50 in experiment [3] and in experiment [2] were 0.543 µM and 140 µM, respectively.
Turning to `N[C@@H](CS)CNc1ccc(-c2cccc(C(=O)O)c2)cc1`, the half-inhibitory concentration (IC50) in experiment [1] worked out at 0.114 µM; in experiment [2], 100 µM.
Turning to `COC(=O)c1cccc(-c2ccc(NC[C@@H](N)CS)cc2)c1`, the IC50 was 0.917 µM in experiment [1] and more than 100 µM in experiment [2].
Turning to `CC[C@H](C)[C@H](NC(=O)[C@@H](NC(=O)[C@@H](N)CS)C(C)C)C(=O)N[C@@H](CCSC)C(=O)O`, in experiment [1], half-maximal inhibition (IC50) required 0.2 µM.
Turning to `N[C@@H](CS)CNc1ccc(-c2ccccc2)cc1`, the IC50 in experiment [1] was 1.07 µM; in experiment [2], more than 100 µM.
For `N[C@@H](CS)C(=O)NCc1cccc(-c2cccc(C(=O)O)c2)c1`, in that order: 100 µM and more than 100 µM.
Compound `CSCC[C@H](NC(=O)c1ccc(NC(=O)[C@@H](N)CS)cc1)C(=O)O` registered a half-maximal inhibitory concentration (IC50) in experiment [1] of 0.15 µM.
As for `N[C@@H](CS)C(=O)Nc1ccc(-c2cccc(C(=O)O)c2)cc1`, the values for the IC50 in experiment [1] and in experiment [2] were 13.5 µM and 100 µM, respectively.
The corresponding values for `N[C@@H](CS)CNCc1cccc(-c2cccc(C(=O)O)c2)c1` are 11 µM and 35 µM.
`N[C@@H](CS)CNc1ccc(-c2ccc(C(=O)O)cc2)cc1` yielded a half-maximal inhibitory concentration (IC50) in experiment [2] of more than 100 µM.
